Assay results of several laboratories.
Protocols differ between the studies behind these lines.
CDK4: Cyclin-dependent kinase 4 (CDK4, Homo sapiens, UniProt P11802)
CDK4 with cyclin D3: Cyclin-dependent kinase 4, with cyclin D3 (CDK4, Homo sapiens, UniProt P11802)
CDK4 with cyclin D1: Cyclin-dependent kinase 4, with cyclin D1 (CDK4, Homo sapiens, UniProt P11802)

| SMILES | target | observed | action | method | concentration | endpoint | result |
| --- | --- | --- | --- | --- | --- | --- | --- |
| Cc1cc(O)c(-c2ccc([C@@H](C)CN(C)C)cc2)c2c1[nH]c(=O)c1sccc12 | CDK4 | enzyme activity | inhibitor | – | 0.1 µM | inhibition | 4.95% |
| COc1ccc2[nH]c3c4[nH]c5ccc(OC)cc5c4c4c(c3c2c1)C(=O)NC4=O | CDK4 with cyclin D3 | binding | – | – | 1 µM | remaining binding | 74% |
| C[C@]1(O)CCCN(c2nc(Nc3ccc(S(=O)(=O)N[C@H]4CC[C@H](CN5CCN(c6ccc(C7CCC(=O)NC7=O)cc6F)CC5)CC4)cc3F)ncc2C(F)(F)F)C1 (stereo partly drawn) | CDK4 with cyclin D1 | binding | – | competition with immobilised ligand | 1 µM | remaining binding | 97% |
| Cc1ccc(NC(=O)c2ccnc(C(F)(F)F)c2)cc1-c1cc(OCCO)nc(N2CCOCC2)c1 | CDK4 with cyclin D3 | binding | – | – | 1 µM | remaining binding | 100% |
| CC#CC(=O)N1CCC[C@H]1c1nc(-c2ccc(C(=O)Nc3ccccn3)cc2)c2c(N)nccn12 | CDK4 with cyclin D3 | enzyme activity | inhibitor | – | 1 µM | inhibition | 0% |
| CCCCC(=O)Nc1ccc(-c2ccc3ncn(CCC)c(=O)c3c2)cn1 | CDK4 | binding | – | competition with immobilised ligand | 0.5 µM | remaining binding | 100% |
| CN1CCN(C(=O)c2ccc(NC(=O)Nc3ccc(N(C)c4ccnc(Nc5ccc(CS(C)(=O)=O)cc5)n4)cc3)cc2)CC1 | CDK4 with cyclin D3 | binding | – | – | 1 µM | remaining binding | 89% |
| C[C@]1(O)CCCN(c2nc(Nc3ccc(S(=O)(=O)N[C@H]4CC[C@H](CN5CCN(c6ccc(C7CCC(=O)NC7=O)cc6F)CC5)CC4)cc3Cl)ncc2C(F)(F)F)C1 (stereo partly drawn) | CDK4 | binding | – | competition with immobilised ligand | 1 µM | remaining binding | 93% |
| C=CC(=O)N1CCC([C@@H]2CCNc3c(C(N)=O)c(-c4ccc(Oc5ccccc5)cc4)nn32)CC1 | CDK4 with cyclin D3 | enzyme activity | inhibitor | – | 1 µM | inhibition | 0% |
| C1=C/COCc2cc(ccc2OCCN2CCCC2)Nc2nccc(n2)-c2cccc(c2)COC/1 | CDK4 with cyclin D3 | binding | – | – | 0.1 µM | remaining binding | 25% |
| CO[C@@H]1[C@H](N(C)C(=O)c2ccccc2)C[C@H]2O[C@]1(C)n1c3ccccc3c3c4c(c5c6ccccc6n2c5c31)C(=O)NC4 | CDK4 with cyclin D3 | enzyme activity | inhibitor | – | 1 µM | inhibition | 2% |
| CNS(=O)(=O)c1ccc(Nc2ncc(C(F)(F)F)c(N3CCC[C@](C)(O)C3)n2)c(C)c1 | CDK4 with cyclin D1 | binding | – | competition with immobilised ligand | 1 µM | remaining binding | 46% |
